Laboratory results published in ChEMBL document CHEMBL1144383, “A new development of matrix metalloproteinase inhibitors: twin hydroxamic acids as potent inhibitors of MMPs” (Bioorg Med Chem Lett, 2005).

Key:
Interstitial collagenase = biological target: T1, Interstitial collagenase (Homo sapiens, UniProt P03956); experiment: Inhibition of Matrix metalloprotease-1 in MMPi assay
T1 sequence (P03956 whole entry): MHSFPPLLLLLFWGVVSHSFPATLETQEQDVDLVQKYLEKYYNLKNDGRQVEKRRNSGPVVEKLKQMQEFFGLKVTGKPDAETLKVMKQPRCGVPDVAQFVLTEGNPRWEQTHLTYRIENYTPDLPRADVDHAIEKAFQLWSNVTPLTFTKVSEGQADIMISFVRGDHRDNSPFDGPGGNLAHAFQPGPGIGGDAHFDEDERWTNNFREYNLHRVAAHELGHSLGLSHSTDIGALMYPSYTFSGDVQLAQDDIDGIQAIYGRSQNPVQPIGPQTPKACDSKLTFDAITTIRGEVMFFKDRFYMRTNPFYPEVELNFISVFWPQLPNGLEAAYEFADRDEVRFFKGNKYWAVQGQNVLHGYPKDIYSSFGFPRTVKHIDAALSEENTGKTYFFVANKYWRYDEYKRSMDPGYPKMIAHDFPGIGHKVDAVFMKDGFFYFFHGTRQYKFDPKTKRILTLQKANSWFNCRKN

[1] = biological target: Matrix metalloproteinase-14 (Homo sapiens, UniProt P50281); experiment: Inhibition of Matrix metalloprotease-14 in MMPi assay
[2] = biological target: Matrix metalloproteinase-9 (Homo sapiens, UniProt P14780); experiment: Inhibition of Matrix metalloprotease-9 in MMPi assay
[3] = biological target: 72 kDa type IV collagenase (Homo sapiens, UniProt P08253); experiment: Inhibition of Matrix metalloprotease-2 in MMPi assay
HT-1080 [4] = experiment: Cytotoxicity as percentage of dead cells at 5 uM using Trypan Blue test on HT1080 cells; assay type: functional, Homo sapiens
In short: (§1)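 HT1080 cells stably transfected to overexpress MT1-MMP, seeded at 10⁵ cells/well and kept overnight at 37 °C. Washed free of serum, then given serum-free DMEM with insulin, transferrin and selenium. Compound added at 0, 1, 5 or 10 (micromolar) to duplicate wells for 24 h. Trypsinized cells mixed 1:1 with 0.4% trypan blue for 5 min. Blue-stained and total cells counted on haemocytometer upper and lower grids. % dead = mean of duplicates minus untreated wells.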

HT-1080 [5] = experiment: Cytotoxicity as percentage of dead cells at 10 uM using Trypan Blue test on HT1080 cells; assay type: functional, Homo sapiens; in short: as §1
HT-1080 [6] = experiment: Cytotoxicity as percentage of dead cells at 1 uM using Trypan Blue test on HT1080 cells; assay type: functional, Homo sapiens; in short: as §1
[7] = system: Matrix metalloproteinase-14; experiment: Inhibition of Matrix metalloprotease-14 in MMPi assay

72 kDa type IV collagenase, sequence (P08253 whole entry): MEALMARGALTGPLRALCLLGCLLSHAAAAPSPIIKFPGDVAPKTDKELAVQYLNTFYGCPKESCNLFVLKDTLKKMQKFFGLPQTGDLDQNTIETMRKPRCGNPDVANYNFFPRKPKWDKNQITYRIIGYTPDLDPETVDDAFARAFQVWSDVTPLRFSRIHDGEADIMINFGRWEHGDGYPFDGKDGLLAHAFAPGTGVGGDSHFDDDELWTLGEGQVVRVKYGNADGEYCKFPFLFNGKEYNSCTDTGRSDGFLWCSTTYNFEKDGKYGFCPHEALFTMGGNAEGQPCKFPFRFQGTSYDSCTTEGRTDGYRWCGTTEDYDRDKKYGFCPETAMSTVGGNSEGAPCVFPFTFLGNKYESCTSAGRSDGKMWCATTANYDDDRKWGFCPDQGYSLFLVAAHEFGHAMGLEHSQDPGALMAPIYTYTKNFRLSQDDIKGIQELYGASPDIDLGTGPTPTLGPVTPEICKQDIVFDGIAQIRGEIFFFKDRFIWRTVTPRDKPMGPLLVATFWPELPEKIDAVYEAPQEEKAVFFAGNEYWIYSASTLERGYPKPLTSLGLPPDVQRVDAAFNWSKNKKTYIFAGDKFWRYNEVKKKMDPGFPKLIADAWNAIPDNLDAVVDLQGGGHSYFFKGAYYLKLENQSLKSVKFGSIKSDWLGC
Matrix metalloproteinase-9, sequence (P14780 whole entry): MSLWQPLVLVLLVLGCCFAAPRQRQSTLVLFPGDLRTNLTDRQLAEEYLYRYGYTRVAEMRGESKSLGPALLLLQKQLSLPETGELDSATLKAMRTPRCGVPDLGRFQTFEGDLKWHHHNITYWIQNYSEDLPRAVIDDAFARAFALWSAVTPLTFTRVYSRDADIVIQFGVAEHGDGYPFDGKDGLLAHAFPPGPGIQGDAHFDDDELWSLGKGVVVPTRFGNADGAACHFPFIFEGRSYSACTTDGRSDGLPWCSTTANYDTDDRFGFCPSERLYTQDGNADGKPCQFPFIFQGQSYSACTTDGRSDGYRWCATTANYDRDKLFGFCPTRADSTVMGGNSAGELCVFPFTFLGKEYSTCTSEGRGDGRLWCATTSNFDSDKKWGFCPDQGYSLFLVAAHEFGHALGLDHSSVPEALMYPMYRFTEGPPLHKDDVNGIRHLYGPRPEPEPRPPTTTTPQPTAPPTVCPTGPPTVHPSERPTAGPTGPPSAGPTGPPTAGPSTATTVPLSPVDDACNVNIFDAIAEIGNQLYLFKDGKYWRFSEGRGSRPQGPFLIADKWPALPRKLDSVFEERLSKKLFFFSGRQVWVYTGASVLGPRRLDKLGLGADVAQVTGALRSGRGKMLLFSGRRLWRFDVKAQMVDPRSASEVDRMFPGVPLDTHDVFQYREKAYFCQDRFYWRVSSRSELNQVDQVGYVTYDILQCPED

IC50 [1] [nM]	IC50 [2] [nM]	IC50 [3] [nM]	Compound	IC50 (Interstitial collagenase) [nM]	Dead cells (HT-1080 [4]) [%]	Dead cells (HT-1080 [5]) [%]	Dead cells (HT-1080 [6]) [%]	IC50 [7] [nM]
1490	983	197	CC(C)ON([C@H](CCNC(=O)c1cccc(C(=O)NCC[C@H](C(=O)NO)N(OC(C)C)S(=O)(=O)c2ccc(-c3ccccc3)cc2)c1)C(=O)NO)S(=O)(=O)c1ccc(-c2ccccc2)cc1	10000	–	–	–	–
–	–	–	CC(C)ON([C@H](CCNC(=O)OCc1ccccc1)C(=O)NO)S(=O)(=O)c1ccc(-c2ccccc2)cc1	> 3000	20	35	4	–
–	> 30000	> 1000	CC(C)ON([C@H](CCNC(=O)c1cccc(C(=O)NCC[C@H](C(=O)O)N(OC(C)C)S(=O)(=O)c2ccc(-c3ccccc3)cc2)c1)C(=O)O)S(=O)(=O)c1ccc(-c2ccccc2)cc1	–	–	–	–	–

Compound	IC50 [1] [nM]	IC50 [2] [nM]	IC50 [3] [nM]	IC50 (Interstitial collagenase) [nM]	Dead cells (HT-1080 [4]) [%]	Dead cells (HT-1080 [5]) [%]	Dead cells (HT-1080 [6]) [%]	IC50 [7] [nM]
CC(C)ON([C@H](CCNC(=O)CCCNC(=O)c1cccc(C(=O)NCCCC(=O)NCC[C@H](C(=O)NO)N(OC(C)C)S(=O)(=O)c2ccc(-c3ccccc3)cc2)c1)C(=O)NO)S(=O)(=O)c1ccc(-c2ccccc2)cc1	–	8.3	9.8	397	5	10	0	34
